A short description of data set [1]: Bioavailability in dog at 0.5 mg/kg, iv and 2 mg/kg, po. The format is ADME, organism-based, Canis lupus familiaris. To be noted: in vivo.
The nature of data set [2]: Half life in rhesus monkey at 0.5 mg/kg, iv and 2 mg/kg, po. The format is ADME, organism-based, Macaca mulatta. To be noted: in vivo.
Data set [3] can be described thus: Drug level in blood of transgenic mouse expressing human GCGR at 10 mg/kg, po after 120 mins. The data set is classed as ADME, organism-based. Set-up: dose 10 mg/kg, route oral. The note with it: read-out: Drug uptake. Put shortly:
(§1)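 Blood drug concentration sampled in hGCGR transgenic mice during the oral glucagon-challenge pharmacodynamic assay at 45 and 120 min post dose, 10 and 30 mpk groups, n = 3 per group.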

In data set [4] the target is T1, Gastric inhibitory polypeptide receptor (Homo sapiens, UniProt P48546).
T1 sequence (P48546 whole entry): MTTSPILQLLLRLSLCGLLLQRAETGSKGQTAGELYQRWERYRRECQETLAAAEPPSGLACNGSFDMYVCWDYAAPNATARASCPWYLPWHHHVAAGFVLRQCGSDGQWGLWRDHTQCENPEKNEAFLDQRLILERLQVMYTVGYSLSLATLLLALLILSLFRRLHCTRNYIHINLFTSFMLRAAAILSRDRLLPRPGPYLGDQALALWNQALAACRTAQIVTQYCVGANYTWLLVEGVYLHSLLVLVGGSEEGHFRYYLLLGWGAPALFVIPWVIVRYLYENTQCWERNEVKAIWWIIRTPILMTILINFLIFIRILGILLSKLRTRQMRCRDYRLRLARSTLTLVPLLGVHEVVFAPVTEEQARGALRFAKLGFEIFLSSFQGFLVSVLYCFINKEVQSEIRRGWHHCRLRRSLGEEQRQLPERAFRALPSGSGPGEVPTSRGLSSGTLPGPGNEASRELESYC
Description: Antagonist activity at human GIPR expressed in CHO cells assessed as inhibition of glucagon-induced cAMP accumulation. The data set is classed as functional, cell-based. Background: Changes in cAMP serve as a functional read-out for many G protein-coupled receptors.

Data set [5] relates to Mus musculus. Nature of the data set: Antidiabetic activity in transgenic mouse expressing human GCGR assessed as inhibition of glucagon-induced blood glucose excursion at 10 mg/kg, po administered 60 mins before glucagon challenge measured after 48 mins. Set-up: dose 10 mg/kg. The format is functional, organism-based. A digest of the protocol:
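hGCGR transgenic mice (only functional receptor is human GCGR), 9 per group, given compound orally, then glucagon 15 µg/kg IP 60 min later (one arm dosed 30 mpk three hours before challenge); blood glucose monitored at 12, 24, 36 and 48 min after glucagon.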

A further data set concerns the target T2, Cytochrome P450 2C8 (Homo sapiens, UniProt P10632).
T2 sequence (P10632 whole entry): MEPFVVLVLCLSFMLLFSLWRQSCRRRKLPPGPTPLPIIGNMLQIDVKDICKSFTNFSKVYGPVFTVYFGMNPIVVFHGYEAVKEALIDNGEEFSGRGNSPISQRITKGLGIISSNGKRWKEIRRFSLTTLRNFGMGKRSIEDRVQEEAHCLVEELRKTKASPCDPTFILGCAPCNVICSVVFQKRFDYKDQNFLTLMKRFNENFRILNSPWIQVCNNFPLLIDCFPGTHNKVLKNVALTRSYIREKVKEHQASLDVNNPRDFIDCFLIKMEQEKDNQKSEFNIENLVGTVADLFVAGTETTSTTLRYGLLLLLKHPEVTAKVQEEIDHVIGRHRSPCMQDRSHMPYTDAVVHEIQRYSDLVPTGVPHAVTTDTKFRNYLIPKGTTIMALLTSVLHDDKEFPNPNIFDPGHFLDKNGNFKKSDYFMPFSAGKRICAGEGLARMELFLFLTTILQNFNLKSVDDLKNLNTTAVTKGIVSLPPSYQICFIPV
Nature of the data set: Inhibition of CYP2C8. The format is ADME.

The nature of data set [6]: Drug level in blood of transgenic mouse expressing human GCGR at 30 mg/kg, po after 45 mins. Also noted: dose 30 mg/kg, route oral. To be noted: read-out: Drug uptake. The data set is classed as ADME, organism-based. Put shortly:
as §1

A further data set has as its system Rhesus monkey. Description: Dose normalized AUC in rhesus monkey at 2 mg/kg, po. The data set is classed as ADME, organism-based, Macaca mulatta. To be noted: in vivo. Also noted: dose 2 mg/kg, route oral.
The nature of data set [7]: Plasma clearance in rhesus monkey at 0.5 mg/kg, iv and 2 mg/kg, po. The data set is classed as ADME, organism-based, Macaca mulatta.
A short description of data set [8]: Plasma concentration in rhesus monkey at 10 mg/kg, po after 4 hrs. The data set is classed as ADME, organism-based, Macaca mulatta. Set-up: dose 10 mg/kg, route oral. A digest of the protocol:
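Overnight-fasted rhesus monkeys received the oral dose 4 h before the glucagon challenge (15 µg/kg im, time zero). Plasma drug level was sampled at the time of the challenge (t = 0, n = 4). Plasma glucose was then followed every 10 min and expressed as the change from time zero.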

A short description of data set [9]: Bioavailability in mouse at 1 mg/kg, iv and 2 mg/kg, po. The data set is classed as ADME, organism-based. To be noted: in vivo.
A short description of data set [10]: Drug level in blood of transgenic mouse expressing human GCGR at 10 mg/kg, po after 45 mins. The format is ADME, organism-based. Set-up: dose 10 mg/kg, route oral. The note with it: read-out: Drug uptake. Put shortly: as §1
Data set [11] concerns Mus musculus. Description: In vivo occupancy of human GCGR transfected in mouse at 10 mg/kg after 8 hrs. The format is functional. Put shortly:
(§2)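 In vivo receptor occupancy measured in hGCGR transgenic mice after oral dosing, at 1 h post-dose (30 and 10 mpk) and in a separate experiment at 1, 3 and 8 h after 10 mpk.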

Data set [12] can be described thus: Volume of distribution at steady state in rat at 1 mg/kg, iv and 2 mg/kg, po. The data set is classed as ADME, organism-based. The note with it: in vivo, read-out: Vdss.
The nature of data set [13]: Plasma clearance in dog at 0.5 mg/kg, iv and 2 mg/kg, po. The data set is classed as ADME, organism-based, Canis lupus familiaris.
The nature of data set [14]: Bioavailability in rat at 1 mg/kg, iv and 2 mg/kg, po. To be noted: in vivo. The data set is classed as ADME, organism-based.
In a further data set the target is Uncharacterized protein (Canis lupus familiaris, UniProt A0A8I3N355). Nature of the data set: Antagonist activity at dog GCGR assessed as inhibition of glucagon-induced cAMP accumulation. The data set is classed as functional.
Data set [15] in a line: Bioavailability in rhesus monkey at 0.5 mg/kg, iv and 2 mg/kg, po. The data set is classed as ADME, organism-based, Macaca mulatta. The note with it: in vivo.
Data set [16] is described as follows: Half life in dog at 0.5 mg/kg, iv and 2 mg/kg, po. The format is ADME, organism-based, Canis lupus familiaris. To be noted: in vivo.
Data set [17] deals with Mus musculus. Nature of the data set: In vivo occupancy of human GCGR transfected in mouse at 30 mg/kg, po after 1 hr. The data set is classed as functional. A digest of the protocol:
as §2

A short description of data set [18]: Half life in rat at 1 mg/kg, iv and 2 mg/kg, po. The data set is classed as ADME, organism-based. The note with it: in vivo.
Data set [19] is described as follows: Drug level in blood of transgenic mouse expressing human GCGR at 30 mg/kg, po after 120 mins. The data set is classed as ADME, organism-based. Set-up: dose 30 mg/kg, route oral. To be noted: read-out: Drug uptake. Put shortly:
as §1

A further data set is filed under the species Homo sapiens. Nature of the data set: Binding affinity to human sodium channel up to 10 uM.
A short description of data set [20]: Cmax in dog at 2 mg/kg, po. The format is ADME, organism-based, Canis lupus familiaris. Set-up: dose 2 mg/kg, route oral. To be noted: in vivo.

Results on one compound are retold here after ChEMBL document CHEMBL1641377, “Discovery of novel, potent, selective, and orally active human glucagon receptor antagonists containing a pyrazole core” (Bioorg Med Chem Lett, 2011).

Active and inactive are the calls of the source. No cut-off for these calls is given here.

Chain of Uncharacterized protein (A0A8I3N355 whole entry): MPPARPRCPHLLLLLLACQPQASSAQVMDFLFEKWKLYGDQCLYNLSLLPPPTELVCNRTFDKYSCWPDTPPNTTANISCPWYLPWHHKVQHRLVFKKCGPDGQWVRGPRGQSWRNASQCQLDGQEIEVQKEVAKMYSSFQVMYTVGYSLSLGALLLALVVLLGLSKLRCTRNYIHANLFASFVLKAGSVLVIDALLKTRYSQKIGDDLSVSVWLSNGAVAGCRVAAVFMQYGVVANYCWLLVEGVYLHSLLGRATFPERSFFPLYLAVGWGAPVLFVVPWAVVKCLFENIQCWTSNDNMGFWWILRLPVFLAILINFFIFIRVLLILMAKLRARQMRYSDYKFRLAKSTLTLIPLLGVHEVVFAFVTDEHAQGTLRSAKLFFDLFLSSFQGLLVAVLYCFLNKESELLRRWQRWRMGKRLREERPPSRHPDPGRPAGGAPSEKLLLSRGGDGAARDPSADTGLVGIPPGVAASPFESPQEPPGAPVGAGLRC

For the compound `O=C(O)CCNC(=O)c1ccc(Cn2nc(-c3cc(Cl)cc(Cl)c3)cc2-c2ccc(OC(F)(F)F)cc2)cc1`, the bioavailability (usually the share of a dose that reaches the circulation, judged against a reference dose that is usually intravenous) was determined as 46% in [1], 15% in data set [9], 57% in data set [14] and 68% in data set [15]. The results for the half-life in data set [2], in data set [16] and in data set [18] were 10 h, 3.6 h and 6.5 h, respectively. The concentration at 2 h in data set [3] turned out to be 3.35 µM; in data set [19], 14.2 µM. Also, the IC50 (as a rule, the concentration that inhibits the measured activity by half) in data set [4] is 7.5 µM; on Cytochrome P450 2C8, 19 µM; at Uncharacterized protein, 0.4 µM. The inhibition entry in the data set on Mus musculus [5] is “Active”. For the same compound, the concentration at 0.75 h in [6] worked out at 10.3 µM; in data set [10], 3.55 µM. The compound further came in with an AUC in the data set on Rhesus monkey of 30 µM·kg·h/mg. Further, the clearance in data set [7] was 0.68 mL/min/kg; in data set [13], 0.49 mL/min/kg. In [8], this compound displayed a concentration at 4 h of 8.8 µM. Further, the Activity is on record as 51% in the data set on Mus musculus [11] and 87% in the data set on Mus musculus [17]. In addition, the Vd in data set [12] was 0.75 L/kg. The result in the data set filed under Homo sapiens was inactive. Further, the Cmax (commonly the highest concentration seen after dosing) in [20] is 7.7 µM.
